Experimental data pooled from the literature.
Sample: plasma

Structure (SMILES)	host	route	dose	setting	measurement	value
CCOC(=O)[C@@]12C[C@@H]1[C@@H](n1ccc3c(NC)nc(C#Cc4ccc(Cl)s4)nc31)[C@H](O)[C@@H]2O	male Sprague-Dawley rat	oral	3 mg/kg	–	MRT(0-t)	2.44 h
COc1ccc(C(C)=O)c(O)c1	male Sprague-Dawley rat	oral	100 mg/kg	–	MRT(0-t)	3.83 h
C#Cc1cccc(Nc2ncnc3cc(OCCOC)c(OCCOC)cc23)c1	male Sprague-Dawley rat	oral	12 mg/kg	single dose	MRT(0-t)	5.07 h
O=C(Nc1cc(F)c(F)c(F)c1)c1ccc(F)c(S(=O)(=O)NCc2cccc(B(O)O)c2)c1	male Sprague-Dawley rat	oral	20 mg/kg	–	MRT(0-inf)	1.25 h
CNCc1cc(-c2ccccc2F)n(S(=O)(=O)c2cccnc2)c1	Sprague-Dawley rat	oral	10 mg/kg	–	MRT(0-inf)	2.47 h
CCc1nc(C(N)=O)c(Nc2ccc(N3CCC(N4CCN(C)CC4)CC3)c(OC)c2)nc1NC1CCOCC1	male Sprague-Dawley rat	oral	10 mg/kg	–	MRT(0-t)	19.5 h
N#Cc1ccc(Nc2nc(N)cc(Oc3c(F)cc(-c4ccc(C#N)cc4)cc3F)n2)cc1	Sprague-Dawley rat	oral	5 mg/kg	–	MRT(0-inf)	6.48 h
CCc1cc(OC)c2nccc(N3CCc4c(cc(Cn5ccnc5)cc4-c4cn(C)nc4C(F)(F)F)C3=O)c2c1	male Sprague-Dawley rat	intravenous	3 mg/kg	–	MRT(0-inf)	1 h
O=C(c1cc(Cc2n[nH]c(=O)c3ccccc23)ccc1F)N1CCN(C(=O)C2CC2)CC1	female Sprague-Dawley rat	intravenous	–	–	MRT	1.52 h
Oc1c(Br)cc(Cl)c2cccnc12	Sprague-Dawley rat	oral	20 mg/kg	–	MRT	6.8 h
CCc1cc(C(=O)NC)c2nccc(N3CCc4c(cc(Cn5ccnc5)cc4-c4cn(C)nc4C(F)(F)F)C3=O)c2c1	male Sprague-Dawley rat	oral	100 mg/kg	–	MRT(0-inf)	10.6 h
COc1nc(-c2cc(C)c(N[C@@H](C)c3cc(F)cc(F)c3)nn2)ccc1-n1cnc(C)c1	male Sprague-Dawley rat	oral	5 mg/kg	single dose	MRT(0-t)	6.87 h
